Measured values published in ChEMBL document CHEMBL3217723, “Optimizing PK properties of cyclic peptides: the effect of side chain substitutions on permeability and clearance()” (Medchemcomm, 2012).
*1 amine or outer side, *2 acyl side, *3 side chain or, on linkers, in order; H or OH if unused. Where a SMILES comes first, the peptide text is derived from it. [ ]: non-standard residue; d: D form. X1 = CN([C@@H](CCN1CCCCC1)C(=O)[*:2])[*:1]; NMeW = CN[C@@H](Cc1c[nH]c2ccccc12)C(=O)O; NMeY = CN[C@@H](Cc1ccc(O)cc1)C(=O)O; NMeLys(Me) = CNCCCC[C@H](NC)C(=O)O; NMeT = CN[C@H](C(=O)O)[C@@H](C)O; NMeL = CN[C@@H](CC(C)C)C(=O)O; dNMeL = CN[C@H](CC(C)C)C(=O)O; NMeK = CN[C@@H](CCCCN)C(=O)O; NMeS = CN[C@@H](CO)C(=O)O

Tests used:
[1] = Terminal elimination half life in Wistar-Han rat at 1 mg/kg, iv; assay type: ADME, organism-based; design: dose 1 mg/kg, route intravenous; details: in vivo, read-out: beta t1/2 (converted)
[2] = Terminal elimination half life in Wistar-Han rat at 10 mg/kg, po; assay type: ADME, organism-based; design: dose 10 mg/kg, route oral; details: in vivo, read-out: beta t1/2 (converted)
In short: (§1)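 Male Wistar-Hannover rats (230–250 g, n = 3), jugular-cannulated, were fasted overnight and dosed by oral gavage. Vehicle depended on compound: SEDDS/water or propylene glycol/sodium phosphate pH 7.4. Blood was collected at 0.083–24 h into K2EDTA and the plasma analyzed by LC-MS/MS. Terminal half-life came from the non-compartmental ln-concentration slope.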

[3] = Intrinsic clearance in rat liver microsomes by LC-MS/MS analysis; assay type: ADME; details: read-out: CLH
In short: (§2)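 Compound at 1 µM with liver microsomes (CYP 0.25 µM) in 0.1 M potassium phosphate, pH 7.4, at 37 °C. Final solvent was 0.975% acetonitrile and 0.025% DMSO. Mix prewarmed 5 min, then started with 1.3 mM NADPH; no-NADPH controls were run. Sampled at 0–60 min into acetonitrile and followed by LC-MS/MS for substrate loss. T1/2 was scaled to CLint by the well-stirred model.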

[4] = AUC (0 to infinity) in male Wistar-Han rat at 10 mg/kg, po; assay type: ADME, organism-based; design: time infinity, dose 10 mg/kg, route oral; details: plasma
In short: (§3)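 Jugular vein-cannulated male Wistar-Hannover rats (230-250 g), n = 3, fasted overnight and fed after the 4 h sample; oral dosing in the i.v. formulations, except the SEDDS formulation used 90% water. Serial blood 0.083–24 h, K2EDTA plasma, LC-MS/MS against standard curve; non-compartmental AUC0-∞ by linear trapezoid rule.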

[5] = Apparent permeability from apical to basolateral side in human Caco2 cells by LC-MS/MS analysis; assay type: ADME, cell-based; details: Caco-2
[6] = Cmax in male Wistar-Han rat at 10 mg/kg, po; assay type: ADME, organism-based; design: dose 10 mg/kg, route oral; details: in vivo
[7] = Intrinsic clearance in human liver microsomes by LC-MS/MS analysis; assay type: ADME; details: read-out: CLH; in short: as §2
[8] = AUC (0 to infinity) in male Wistar-Han rat at 1 mg/kg, iv; assay type: ADME, organism-based; design: time infinity, dose 1 mg/kg, route intravenous; details: plasma
[9] = Plasma clearance in male Wistar-Han rat at 1 mg/kg, iv; assay type: ADME, organism-based; design: dose 1 mg/kg, route intravenous
[10] = Tmax in male Wistar-Han rat at 10 mg/kg, po; assay type: ADME, organism-based; design: dose 10 mg/kg, route oral; details: in vivo
[11] = Oral bioavailability in male Wistar-Han rat at 10 mg/kg; assay type: ADME, organism-based; details: in vivo
In short: (§4)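 Male Wistar-Hannover rats (230-250 g, cannulated; n = 3) fasted overnight, fed after the 4 h sample, and dosed orally in the i.v. formulations or 10% SEDDS:90% water. Serial blood sampled 0.083–24 h into K2EDTA. Plasma measured by LC-MS/MS against a standard curve. Cmax and Tmax read from individual profiles; F = oral AUC0-∞ relative to i.v. AUC0-∞.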

[12] = Volume of distribution at steady state in male Wistar-Han rat at 1 mg/kg, iv; assay type: ADME, organism-based; design: dose 1 mg/kg, route intravenous; details: in vivo, read-out: Vdss
[13] = Lipophilicity, log D of the compound at pH 7.4 by shake-flask method; assay type: physicochemical; details: buffer
[14] = Oral bioavailability in male Wistar-Han rat assessed as dose escapes hepatic metabolism; assay type: ADME, organism-based; details: in vivo
[15] = Oral bioavailability in male Wistar-Han rat assessed as fraction of absorbed dose; assay type: ADME, organism-based; details: in vivo, read-out: Fabs
[16] = Oral bioavailability in male Wistar-Han rat at 5 mg/kg; assay type: ADME, organism-based; details: in vivo; in short: as §4
[17] = AUC (0 to infinity) in male Wistar-Han rat at 5 mg/kg, po; assay type: ADME, organism-based; design: time infinity, dose 5 mg/kg, route oral; details: plasma; in short: as §3
[18] = Cmax in male Wistar-Han rat at 5 mg/kg, po; assay type: ADME, organism-based; design: dose 5 mg/kg, route oral; details: in vivo
In short: (§5)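 Jugular vein-cannulated male Wistar-Hannover rats (230-250 g), n = 3, fasted overnight and fed after the 4 h sample. Single oral dose in compound-specific vehicles (10% SEDDS:90% water, or propylene glycol with 20 mM sodium phosphate pH 7.4). Serial blood at 0.083–24 h into K2EDTA. Plasma protein-precipitated with internal standard and analysed by LC-MS/MS. Cmax read directly from individual concentration–time curves.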

[19] = Terminal elimination half life in Wistar-Han rat at 5 mg/kg, po; assay type: ADME, organism-based; design: dose 5 mg/kg, route oral; details: in vivo, read-out: beta t1/2 (converted); in short: as §1
[20] = Terminal elimination half life in Wistar-Han rat at 2.9 mg/kg, po; assay type: ADME, organism-based; design: dose 2.9 mg/kg, route oral; details: in vivo, read-out: beta t1/2 (converted); in short: as §1
[21] = AUC (0 to infinity) in male Wistar-Han rat at 2.9 mg/kg, po; assay type: ADME, organism-based; design: time infinity, dose 2.9 mg/kg, route oral; details: plasma; in short: as §3
[22] = Plasma clearance in male Wistar-Han rat at 0.4 mg/kg, iv; assay type: ADME, organism-based; design: dose 0.4 mg/kg, route intravenous
In short: (§6)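 Jugular vein-cannulated male Wistar-Hannover rats (230-250 g; n = 3) given a 30 s tail-vein bolus in SEDDS/dextrose or propylene glycol/20 mM sodium phosphate (pH 7.4) vehicles. Blood sampled 0.03–24 h via cannula into K2EDTA. Plasma proteins precipitated, LC-MS/MS. Non-compartmental: CLp = dose/AUC0-∞ (linear trapezoid); Vdss; T1/2 = 0.693/terminal log-linear slope.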

[23] = Terminal elimination half life in Wistar-Han rat at 0.4 mg/kg, iv; assay type: ADME, organism-based; design: dose 0.4 mg/kg, route intravenous; details: in vivo, read-out: beta t1/2 (converted)
In short: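 Jugular vein-cannulated male Wistar-Hannover rats (230–250 g, n = 3) received a tail-vein bolus over 30 s. Vehicle depended on compound: SEDDS/dextrose or propylene glycol/20 mM sodium phosphate pH 7.4. Blood was drawn at 0.03–24 h into K2EDTA and the plasma analyzed by LC-MS/MS. Non-compartmental analysis gave T1/2 = 0.693/|terminal ln-slope|.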

[24] = AUC (0 to infinity) in male Wistar-Han rat at 0.4 mg/kg, iv; assay type: ADME, organism-based; design: time infinity, dose 0.4 mg/kg, route intravenous; details: plasma
In short: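 Jugular vein-cannulated male Wistar-Hannover rats (230-250 g), n = 3, fed ad libitum; 30 s tail-vein injection in 10% SEDDS:90% sterile dextrose, 1:1 propylene glycol:20 mM sodium phosphate (pH 7.4), or 10% propylene glycol:90% 20 mM sodium phosphate (pH 7.4). Blood via cannula to 24 h, K2EDTA plasma, LC-MS/MS against standard curve; non-compartmental AUC0-∞ by linear trapezoid rule.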

[25] = Cmax in male Wistar-Han rat at 2.9 mg/kg, po; assay type: ADME, organism-based; design: dose 2.9 mg/kg, route oral; details: in vivo; in short: as §5
[26] = Oral bioavailability in male Wistar-Han rat at 2.9 mg/kg; assay type: ADME, organism-based; details: in vivo; in short: as §4
[27] = Volume of distribution at steady state in male Wistar-Han rat at 0.4 mg/kg, iv; assay type: ADME, organism-based; design: dose 0.4 mg/kg, route intravenous; details: in vivo, read-out: Vdss; in short: as §6

Compound: CC(C)C[C@@H]1NC(=O)[C@H](Cc2ccc(O)cc2)N(C)C(=O)[C@H]2CCCN2C(=O)[C@H](CC(C)C)NC(=O)[C@H](CCCCN)N(C)C(=O)[C@@H](CC(C)C)N(C)C1=O (cyclo(L[dNMeL][NMeK]L[dP][NMeY]))
- half-life [1]: 60.6 min
- half-life [2]: 93.6 min
- CLint scaled [3]: < 9 mL/min/kg
- AUC(0-inf) [4]: 18.1 ng·h/mL
- Papp A→B [5]: 0.09 ×10⁻⁶ cm/s
- Cmax [6]: 18.3 ng/mL
- CLint scaled [7]: < 8 mL/min/kg
- AUC(0-inf) [8]: 1640 ng·h/mL
- clearance [9]: 10.4 mL/min/kg
- Tmax [10]: 1.56 h
- bioavailability [11]: 0.09%
- Vd [12]: 0.93 L/kg
- logD [13]: 0.678

Compound: CC(C)C[C@@H]1NC(=O)[C@H](Cc2ccc(O)cc2)N(C)C(=O)[C@H]2CCCN2C(=O)[C@H](CC(C)C)NC(=O)[C@H](CC(C)C)N(C)C(=O)[C@@H](CC(C)C)N(C)C1=O (cyclo(L[dNMeL][NMeL]L[dP][NMeY]))
- CLint scaled [7]: 120 mL/min/kg

Compound: CNCCCC[C@H]1C(=O)N[C@@H](CC(C)C)C(=O)N2CCC[C@@H]2C(=O)N(C)[C@@H](Cc2ccc(O)cc2)C(=O)N[C@@H](CC(C)C)C(=O)N(C)[C@H](CC(C)C)C(=O)N1C (cyclo(L[dNMeL][NMeLys(Me)]L[dP][NMeY]))
- CLint scaled [7]: 9 mL/min/kg
- logD [13]: 0.723

Compound: CC(C)C[C@@H]1NC(=O)[C@H](Cc2ccc(O)cc2)N(C)C(=O)[C@H]2CCCN2C(=O)[C@H](CC(C)C)NC(=O)[C@H](CO)N(C)C(=O)[C@@H](CC(C)C)N(C)C1=O (cyclo(L[dNMeL][NMeS]L[dP][NMeY]))
- Fh [14]: 14%
- half-life [1]: 87.6 min
- CLint scaled [3]: 96 mL/min/kg
- Fa [15]: 14.5%
- Papp A→B [5]: 3.3 ×10⁻⁶ cm/s
- bioavailability [16]: 2.03%
- CLint scaled [7]: 80 mL/min/kg
- AUC(0-inf) [8]: 282 ng·h/mL
- clearance [9]: 60.4 mL/min/kg
- AUC(0-inf) [17]: 42.3 ng·h/mL
- Vd [12]: 4.3 L/kg
- Cmax [18]: 9.86 ng/mL
- half-life [19]: 169 min
- logD [13]: 2.61

Compound: CC(C)C[C@@H]1NC(=O)[C@H](Cc2ccc(O)cc2)N(C)C(=O)[C@H]2CCCN2C(=O)[C@H](CC(C)C)NC(=O)[C@H]([C@@H](C)O)N(C)C(=O)[C@@H](CC(C)C)N(C)C1=O (cyclo(L[dNMeL][NMeT]L[dP][NMeY]))
- half-life [20]: 55.2 min
- CLint scaled [3]: 44 mL/min/kg
- AUC(0-inf) [21]: 201 ng·h/mL
- clearance [22]: 63.6 mL/min/kg
- half-life [23]: 61.8 min
- AUC(0-inf) [24]: 109 ng·h/mL
- CLint scaled [7]: 89 mL/min/kg
- Cmax [25]: 105 ng/mL
- bioavailability [26]: 23.8%
- Vd [27]: 3.8 L/kg
- logD [13]: 3.17

Compound: CC(C)C[C@@H]1NC(=O)[C@H](Cc2ccc(O)cc2)N(C)C(=O)[C@H]2CCCN2C(=O)[C@H](CC(C)C)NC(=O)[C@H](Cc2c[nH]c3ccccc23)N(C)C(=O)[C@@H](CC(C)C)N(C)C1=O (cyclo(L[dNMeL][NMeW]L[dP][NMeY]))
- CLint scaled [7]: 56 mL/min/kg
- logD [13]: 4.07

Compound: CC(C)C[C@@H]1NC(=O)[C@H](Cc2ccc(O)cc2)N(C)C(=O)[C@H]2CCCN2C(=O)[C@H](CC(C)C)NC(=O)[C@H](Cc2ccc(O)cc2)N(C)C(=O)[C@@H](CC(C)C)N(C)C1=O (cyclo(L[dNMeL][NMeY]L[dP][NMeY]))
- CLint scaled [7]: 29 mL/min/kg
- logD [13]: 3.82

Compound: CC(C)C[C@@H]1NC(=O)[C@H](Cc2ccc(O)cc2)N(C)C(=O)[C@H]2CCCN2C(=O)[C@H](CC(C)C)NC(=O)[C@H](CCN2CCCCC2)N(C)C(=O)[C@@H](CC(C)C)N(C)C1=O (cyclo(L[dNMeL][X1]L[dP][NMeY]))
- CLint scaled [7]: < 8 mL/min/kg
- logD [13]: 2.2
